# Assay results pooled from the literature.
# PRKD3: Serine/threonine-protein kinase D3 (PRKD3, Homo sapiens, UniProt O94806)
# CDK2: Cyclin-dependent kinase 2 (CDK2, Homo sapiens, UniProt P24941)
# Adra1a: Alpha-1A adrenergic receptor (Adra1a, Rattus norvegicus, UniProt P43140)
Structure (SMILES),target,assay,test system,setting,endpoint,result
CCCCC(=O)Nc1ccc(-c2ccc3ncn(CCC)c(=O)c3c2)cn1,PRKD3,"binding, competition with immobilised ligand",,0.5 µM,remaining binding,92%
C#Cc1cc(-c2cc(Nc3nc(N[C@@H](C)c4ccc(F)cn4)ncc3Cl)n[nH]2)ccc1C=O,PRKD3,"enzyme activity, inhibitor",,0.2 µM,inhibition,4.02%
Cc1cc(O)c(-c2ccc([C@@H](C)CN(C)C)cc2)c2c1[nH]c(=O)c1sccc12,"Mitogen-activated protein kinase 6 (MAPK6, Homo sapiens, UniProt Q16659)","enzyme activity, inhibitor",,0.1 µM,inhibition,2.75%
Cc1cc(S(=O)(=O)NC2CCC(CC3CCN(c4ccc(C5CCC(=O)NC5=O)cc4)CC3)CC2)ccc1Nc1ncc(C(F)(F)F)c(N2CCC[C@](C)(O)C2)n1 (stereo partly shown),CDK2,"protein level, degrader, western blot",MKN-1,,Dmax,80%
C1=C/COCc2cc(ccc2OCCN2CCCC2)Nc2nccc(n2)-c2cccc(c2)COC/1,"Cyclin-dependent kinase 2 homolog (CRK2, Plasmodium falciparum, UniProt P61075)",cell-free assay,,0.1 µM,remaining signal,85%
Cc1cc(S(=O)(=O)NCCO[C@H]2CC[C@H](CN3CCC(c4ccc5c(c4F)n(C)c(=O)n5C4CCC(=O)NC4=O)CC3)CC2)ccc1Nc1ncc(C(F)(F)F)c([C@H]2CC[C@@](C)(O)CC2)n1 (stereo partly shown),CDK2,"protein level, degrader, western blot",MKN-1,,Dmax,86%
CCN1/C(=C/C(C)=O)Sc2ccc(F)cc21,Adra1a,"ligand displacement, radioligand",,10 µM,inhibition,1.54%
NC/C(=C\F)COc1cccc(Cn2c(=S)[nH]c(=O)c3[nH]cnc32)c1,Adra1a,"ligand displacement, radioligand",,10 µM,inhibition,< 50%
C[C@]1(O)CCCN(c2nc(Nc3ccc(S(=O)(=O)N[C@H]4CC[C@H](CN5CCN(c6ccc(C7CCC(=O)NC7=O)cc6F)CC5)CC4)cc3F)ncc2C(F)(F)F)C1 (stereo partly shown),CDK2,"protein level, degrader, western blot",TOV21G,,Dmax,95%
Cc1cc(=O)oc2cc(NC(=O)[C@H](CCCN=C(N)N)NC(=O)[C@H](CCCN=C(N)N)NC(=O)OCc3ccccc3)ccc12,"Cathepsin B (CTSB, Homo sapiens, UniProt P07858)","enzyme activity, substrate, fluorescence",,pH 5,Km,858 µM
